Laboratory results: PMC7507839 (Investigational new drugs, 2018)
pIC50: −log10 of the molar value. Entries after “also recorded” stand apart in the source; their conditions may differ.

Tests used:
[1] = test system: gastric and non-small cell lung cell lines; conditions: a number of cell lines; most pronounced in gastric and non-small cell lung cell lines; cited from earlier work
[2] = test system: ovarian cancer cell lines; conditions: with paclitaxel + carboplatin, multiple ovarian cancer cell lines; cited from earlier work
[3] = test system: metastatic or locally advanced solid tumors; test: anti-tumor activity; format: in vivo, human
Procedure, shortened: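 Adults with histologically confirmed metastatic or locally advanced solid tumors lacking standard therapy, ECOG 0–1, received test compound twice daily from 50 mg in escalating cohorts. Cycle 1 was 14 days followed by a 1-week holiday, cycles 2–4 were 14 days, and cycles from 5 on were 28 days. RECIST 1.0 imaging at end of cycle 4, then every two cycles. All patients dosed at least once analysed.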

[4] = test system: patients with metastatic or locally advanced solid tumors; test: Phase I dose escalation: safety, DLT, MTD; format: in vivo
c-Met [5] = conditions: A549 non-small cell lung carcinoma cell line; cited from earlier work
c-Met [6] = conditions: GTL-16 gastric cancer cells, cited from earlier work
c-Met [7] = conditions: read-out: IC50 towards c-Met; cited from earlier work
tyrosine kinases = conditions: cited from earlier work
GTL-16 xenograft = conditions: twice-daily 100 mg/kg orally, cited from earlier work
[8] = test system: non-small cell lung cancer cell lines; conditions: high c-Met expressing cell lines; cited from earlier work
[9] = plasma pharmacokinetics in patients; format: in vivo, human
medullary thyroid cancer = conditions: monotherapy; cited from earlier work
[10] = Dose Level 5, 550 mg BID, Fatigue
[11] = Dose Level 6, 750 mg BID, Nausea
[12] = Dose Level 7, 1050 mg BID, Nausea
[13] = Dose Level 7, 1050 mg BID, Vomiting
[14] = Dose Level 8, 1500 mg BID, Elevated ALT
[15] = Dose Level 8, 1500 mg BID, Elevated AST
[16] = Dose Level 8, 1500 mg BID, Elevated Amylase
[17] = Dose Level 8, 1500 mg BID, Hypokalaemia

Structure (SMILES): Cn1cc(-c2cnc3ccc4ccc(CS(=O)(=O)NCc5ccccn5)cc4c(=O)c3c2)cn1 [MK-8033, 1-[3-(1-methyl-1H-pyrazol-4-yl)-5-oxo-5H-benzo[4,5]cyclohepta[1,2-b]pyridin-7-yl] -N-(pyridin-2-ylmethyl)methanesulfonamide]
- IC50 for proliferation [1]: sub-micromolar
- cell growth inhibition in combination with chemotherapy [2]: synergized
- median progression-free survival (PFS) ([3]; 95% confidence interval 42–115 days): 57 days
- PFS rate ([3]; at 6 weeks): 80.4%
- PFS rate ([3]; at 12 weeks): 15.2%
- patients with stable disease (SD), % ([3]; best response): 18.2%
- patients with partial response (PR) ([3]; endometrioid adenocarcinoma): One
- patients with best response of progressive disease (PD), % ([3]; human, in vivo): 71.7%
- PFS of the responding patient ([3]; patient with endometrioid adenocarcinoma): 846 days
- No. of Subjects with a DLT ([4]; Dose Level 1 (n = 1), 50 mg BID, Total): 0
- No. of Subjects with a DLT ([4]; Dose Level 2 (n = 1), 100 mg BID, Total): 0
- No. of Subjects with a DLT ([4]; Dose Level 3 (n = 3), 200 mg BID, Total): 0
- No. of Subjects with a DLT ([4]; Dose Level 4 (n = 4), 400 mg BID, Total): 0
- No. of Subjects with a DLT ([4]; Dose Level 5 (n = 7), 550 mg BID, Fatigue): 1
- No. of Subjects with a DLT ([4]; Dose Level 5 (n = 7), 550 mg BID, Total): 1
- Number of DLTs Grade 1 [4, 10]: 0
- Number of DLTs Grade 2 [4, 10]: 0
- Number of DLTs Grade 3 [4, 10]: 1
- Number of DLTs Grade 4 [4, 10]: 0
- No. of Subjects with a DLT ([4]; Dose Level 6 (n = 18), 750 mg BID, Nausea): 1
- No. of Subjects with a DLT ([4]; Dose Level 6 (n = 18), 750 mg BID, Total): 1
- Number of DLTs Grade 1 [4, 11]: 0
- Number of DLTs Grade 2 [4, 11]: 1
- Number of DLTs Grade 3 [4, 11]: 0
- Number of DLTs Grade 4 [4, 11]: 0
- No. of Subjects with a DLT ([4]; Dose Level 7 (n = 6), 1050 mg BID, Nausea): 2
- No. of Subjects with a DLT ([4]; Dose Level 7 (n = 6), 1050 mg BID, Total): 2
- No. of Subjects with a DLT ([4]; Dose Level 7 (n = 6), 1050 mg BID, Vomiting): 2
- Number of DLTs Grade 1 [4, 12]: 0
- Number of DLTs Grade 2 [4, 12]: 0
- Number of DLTs Grade 3 [4, 12]: 2
- Number of DLTs Grade 4 [4, 12]: 0
- Number of DLTs Grade 1 [4, 13]: 0
- Number of DLTs Grade 2 [4, 13]: 1
- Number of DLTs Grade 3 [4, 13]: 1
- Number of DLTs Grade 4 [4, 13]: 0
- No. of Subjects with a DLT ([4]; Dose Level 8 (n = 3), 1500 mg BID, Elevated ALT): 1
- No. of Subjects with a DLT ([4]; Dose Level 8 (n = 3), 1500 mg BID, Elevated AST): 1
- No. of Subjects with a DLT ([4]; Dose Level 8 (n = 3), 1500 mg BID, Elevated Amylase): 1
- No. of Subjects with a DLT ([4]; Dose Level 8 (n = 3), 1500 mg BID, Hypokalaemia): 1
- No. of Subjects with a DLT ([4]; Dose Level 8 (n = 3), 1500 mg BID, Total): 2
- Number of DLTs Grade 1 [4, 14]: 0
- Number of DLTs Grade 2 [4, 14]: 0
- Number of DLTs Grade 3 [4, 14]: 1
- Number of DLTs Grade 4 [4, 14]: 0
- Number of DLTs Grade 1 [4, 15]: 0
- Number of DLTs Grade 2 [4, 15]: 0
- Number of DLTs Grade 3 [4, 15]: 1
- Number of DLTs Grade 4 [4, 15]: 0
- Number of DLTs Grade 1 [4, 16]: 0
- Number of DLTs Grade 2 [4, 16]: 0
- Number of DLTs Grade 3 [4, 16]: 1
- Number of DLTs Grade 4 [4, 16]: 0
- Number of DLTs Grade 1 [4, 17]: 0
- Number of DLTs Grade 2 [4, 17]: 0
- Number of DLTs Grade 3 [4, 17]: 0
- Number of DLTs Grade 4 [4, 17]: 1
- No. of Subjects with a DLT ([4]; Part C - (n = 3), 750 mg BID, Total): 0
- patients who died during the study ([4]; determined by investigators to be unrelated to MK-8033): Five
- maximum tolerated dose (MTD) ([4]; dose level 6, oral): 750 mg BID
- recommended phase II dose (RP2D) ([4]; dose level 6, acute and chronic toxicity, TITE-CRM): 750 mg BID
- Alopecia, All Grades, % ([4]; treatment-related, n = 46): 19.6%
- Anorexia, All Grades, % ([4]; treatment-related, n = 46): 17.4%
- Decreased Hemoglobin, All Grades, % ([4]; treatment-related, n = 46): 6.5%
- Decreased Hemoglobin, Grade ≥ 3, % ([4]; treatment-related, n = 46): 2.2%
- Diarrhea, All Grades, % ([4]; treatment-related, n = 46): 6.5%
- Dysgeusia, All Grades, % ([4]; treatment-related, n = 46): 8.7%
- Dyspepsia, All Grades, % ([4]; treatment-related, n = 46): 6.5%
- Dyspepsia, Grade ≥ 3, % ([4]; treatment-related, n = 46): 4.3%
- Elevated ALT, All Grades, % ([4]; treatment-related, n = 46): 17.4%
- Elevated ALT, Grade ≥ 3, % ([4]; treatment-related, n = 46): 2.2%
- Elevated AST, All Grades, % ([4]; treatment-related, n = 46): 10.9%
- Elevated AST, Grade ≥ 3, % ([4]; treatment-related, n = 46): 2.2%
- Elevated Amylase, All Grades, % ([4]; treatment-related, n = 46): 6.5%
- Elevated Amylase, Grade ≥ 3, % ([4]; treatment-related, n = 46): 4.3%
- Elevated Creatinine, All Grades, % ([4]; treatment-related, n = 46): 13.0%
- Elevated Lipase, All Grades, % ([4]; treatment-related, n = 46): 6.5%
- Elevated Lipase, Grade ≥ 3, % ([4]; treatment-related, n = 46): 4.3%
- Fatigue, All Grades, % ([4]; treatment-related, n = 46): 28.3%
- Fatigue, Grade ≥ 3, % ([4]; treatment-related, n = 46): 2.2%
- Headache, All Grades, % ([4]; treatment-related, n = 46): 6.5%
- Hypokalemia, All Grades, % ([4]; treatment-related, n = 46): 6.5%
- Hypokalemia, Grade ≥ 3, % ([4]; treatment-related, n = 46): 2.2%
- Lymphopenia, All Grades, % ([4]; treatment-related, n = 46): 8.7%
- Lymphopenia, Grade ≥ 3, % ([4]; treatment-related, n = 46): 4.3%
- Nausea, All Grades, % ([4]; treatment-related, n = 46): 21.7%
- Nausea, Grade ≥ 3, % ([4]; treatment-related, n = 46): 4.3%
- Vomiting, All Grades, % ([4]; treatment-related, n = 46): 13.0%
- Vomiting, Grade ≥ 3, % ([4]; treatment-related, n = 46): 2.2%
- HGF-induced phosphorylation of c-Met (c-Met [5]): inhibited
- phosphorylation of AKT and ERK1/2 (c-Met [5]): inhibited
- autophosphorylation of c-Met in the C-terminal docking site (c-Met [6]; constitutively activated c-MET): potently inhibited
- downstream signaling events such as ERK1/2 and AKT (c-Met [6]): inhibited
- pIC50 (c-Met [7]): 9.00
- selectivity (tyrosine kinases): target multiple tyrosine kinases
- plasma concentrations relative to IC50 for target inhibition (GTL-16 xenograft; mice): exceeding the IC50 for target inhibition for 24 h/day
- tolerability (GTL-16 xenograft; mice): well-tolerated
- pathway activation and tumor growth (GTL-16 xenograft): inhibited
- radiosensitization [8]: radiosensitized
- max concentration versus dose ([9]; 50 to 1500 mg BID, dose proportionality not assessable): appears to increase with dose
- Day 14/Day 1 geometric mean accumulation ratios for Cmax ([9]; 200 to 1500 mg BID dose range, not conclusive): 1.2 to 4.2
- impact of co-administered omeprazole on steady state Cmax, AUC0–12h and Tmax ([9]; Part C, 770 mg BID with or without 20 mg omeprazole, two patients): no effect; also recorded: does not appear to strongly impact
- Tmax ([9]; human, plasma, oral): 1 to 3 h

Structure (SMILES): COc1cc2nccc(Oc3ccc(NC(=O)C4(C(=O)Nc5ccc(F)cc5)CC4)cc3)c2cc1OC [cabozantinib]
- pIC50 (c-Met [7]): 8.89
- response rate (medullary thyroid cancer): 49%

Structure (SMILES): O=C1NC(=O)[C@@H](c2cn3c4c(cccc24)CCC3)[C@@H]1c1c[nH]c2ccccc12 [tivantinib, reference compound]
- pIC50 (c-Met [7]): 7.00
- selectivity (tyrosine kinases): only binds to c-Met
